Test system: MS2 coat protein
Assay: apparent Kd, MS2 coat protein; higher = weaker binding; RNA-MaP array; FMN 200 µM where present
Summary of the method: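 Green signal from SNAP-549-labelled MS2 coat protein was normalised to red-channel RNA signal and to the median Fmax of control clusters. The protein was titrated from 0.7 or 1.5 nM, doubling to 3 µM, without and then with constant ligand, over designs transcribed by stalled E. coli RNA polymerase on Illumina sequencing-chip clusters, in 100 mM Tris-HCl pH 7.5, 80 mM KCl, 4 mM MgCl2, BSA, DTT, yeast tRNA and Tween-20. The apparent Kd is the median of filtered per-cluster binding-curve fits.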

[1] = designed as: ON switch for flavin mononucleotide, no ligand
[2] = ligand present: flavin mononucleotide, designed as: ON switch for flavin mononucleotide
[3] = designed as: OFF switch for flavin mononucleotide, no ligand
[4] = ligand present: flavin mononucleotide, designed as: OFF switch for flavin mononucleotide

| Sequence | apparent Kd [1] [nM] | apparent Kd [2] [nM] | apparent Kd [3] [nM] | apparent Kd [4] [nM] |
| --- | --- | --- | --- | --- |
| UGUGUCAUCGAGAAGGCCUCAACAUGAGGAUCACCCAUGUUGUAAUAUGGGAGGAUAUCGAUGAUACAGCUACGUUUCGUAGCA | 19 | 6.11 | – | – |
| GCUGCAAAUGAGAAGGCGAUCAUGAAACAUGAUCGAGGAUAUCAUGUUUACAUGAGGAUCACCCAUGUAUGGGUAUAUUGCAGC | 707 | 14.3 | – | – |
| CGCUAAGAGAACGAUACGAGAAGACAUGAGGAUCACCCAUGUAGAAGGACAACGGAAUAAACGUUGUAGGAUAUACACUUAGCG | – | – | 15 | 20.6 |
| UAUUUACGAGGAUAUCGUUUUUUUCACAUGAGGAUCACCCAUGUUGUUUAUGUUGCGUUGCGAGAAGGCGUUUGUU | – | – | 31.1 | 23 |
| CGGCGGAAAGGAUAUGCAGUAAUAUCAAAAUGUGGGCCACGACAUGAGGAUCACCCAUGUAGAAGGUUCAGCCA | – | – | 16 | 13.6 |
| AAAUAACAUGAGGAUCACCCAUGUGCUGGAUAUGCAGGAUAUGGGCGGCGGGAGCGCGGCCCAGAAGGGCAGCUCC | 100 | 113 | – | – |
| GCACUUAGAGUUGAACCGUUUCGAACAUGAGGAUCACCCAUGUAGGAUAUGCUAAUAGUAUUGAAGCAGAAGGACAAUAAGUGC | – | – | 6.43 | 6.05 |
| CUGAGGUGUCAAGGAUAUGCUACCGUUUCGGUAGCAGAAGGUGAUCACAUGAGGAUCACCCAUGUAUGCAUGCGUGAGCGUGCU | 39.5 | 55.4 | – | – |
| AGACAGUGAGGAUAUGCAGUCGGUGUCACCUGAUGAGAAGAACAUGAGGAUCACCCAUGUAGAAGGCACAGGAA | – | – | 39 | 229 |
| GCACAUGAUACAGGAUAUGUAUUGGAAUUUAUAAUGAGUUAUAUAAUAUUUACAGAAGGGUAUACAUGAGGAUCACCCAUGUGC | – | – | 30.7 | 23 |
| CCCAGAGAUGAGAAGGGACACGGGUGCUUUCUGACAUGAGGAUCACCCAUGUCAGGAUAUCAGCAUGGCGUCGGGAUGCCCGAC | – | – | 7.24 | 5.8 |
| UUAAAUCAUGUAGGAUAUGCAUGGCGAAGCUACGCAGAAGGACAUGAGGAUCACCCAUGUGCUAGCGUCUGGAUACAGAUGCAA | – | – | 48.5 | 258 |
| AAAUCGUCAGGAUAUGCAUGUAAUUGUUACAUUUCUCCGUUGCAGAAGGGACAUGAGGAUCACCCAUGUAAGUC | – | – | 31.2 | 29.2 |
| AAUAUGUUGCAGAAGGCCAUGUUGUGGUAGUACCUCAUGACAUGAGGAUCACCCAUGUCUGUGAUGGAGGAUAUGCAAUAUAUU | – | – | 8.87 | 14.8 |
| AGGAUUGUGCUAGGAUAUCCAGGUUUGCAGCGAGGAGAAGGAGCACAUGAGGAUCACCCAUGUUCUCAAAGGCCACGGCAAUAU | – | – | 6.98 | 13.4 |
| UUAUUUUUACAGAAGGUUUAAUAAUAUGUAUGAGAAGGAUAUGUAACAUGAGGAUCACCCAUGUUUCAUCUAUAUGAGGAUCAU | – | – | 6.61 | 5.57 |
| AGUAAGAUGCAGAAGGUGUCAGCUAGUGCUACGACAUGAGGAUCACCCAUGUACUAGAAACAGUACAAGGAUAUGCAUCUUACA | 56.8 | 8.32 | – | – |
| AACGUGUGAGGAUAUGCCGUGCCCUUCCGGAAGGAGCGGGUGCAGAAGGCACAUGAGGAUCACCCAUGUCGGCA | – | – | 33.9 | 49.8 |
| UUUGCAUUCCGAGGAUAUUCAUUUAAUGACUUCACAUGAGGAUCACCCAUGUGGCGAUUGCGCCGGGAGAAGGCGGUUUGCUUU | 24.7 | 24 | – | – |
| CGCAAUAUACAGAAGGAGUUAUUUAGAGGUUUACUAGGAUAUGUUCACAUGAGGAUCACCCAUGUCAUAUGGAGUUUUAUUGCG | – | – | 9.25 | 8.33 |
| GUAUUAUAGAUCCAUUUAUUCAACAUGAGGAUCACCCAUGUGCAGGAUAUCGUGUGUUUUAUAUUCGAGAAGGGCAAAUUCAUU | – | – | 28.9 | 81.8 |
| UAAAUUAUCAAGAAGGCUAACAUGAGGAUCACCCAUGUUGUACAUGGAUAUAGAGGAUAUUGCUAAUAAUUAUUUAUCAUAAUU | – | – | 15.3 | 14.8 |
| UCGUUUAUACAAGGAUAUCAAUUAUAGCUAAAUUCAACAUGAGGAUCACCCAUGUAACUAUGGAGUGAGAAGGUGUAAUGGCUU | 116 | 310 | – | – |
| AAACAUGUCCGAGGAUAUCUGAGAACAUUUUCAAGAGAAGGCGGACAUGAGGAUCACCCAUGUCUCUCCUCAUCAACUCCAAAU | – | – | 6.37 | 17.3 |
| GUUAGUAUCUAGGAUAUCUAGUACAUAGUAUCUAGAGAAGGAGAUACAUGAGGAUCACCCAUGUUCUGUGUUCU | – | – | 25.4 | 70.4 |
| CUGAGGUCAGGAUAUGCAUGGCGGGACUUGCGUCGUGGCGUGGAGAAGGGACAUGAGGAUCACCCAUGUGGAGG | – | – | 117 | 99.8 |
| CUAAAGCGAGGAUAUACAAUAAAAGGGAAUAAGGGAAAAAAACAUGAGGAUCACCCAUGUAGAAGGCGCCGAAA | – | – | 32.2 | 30.6 |
| AACCUAUUACAGAAGGCCAGCUACAUGAGGAUCACCCAUGUCGAGUCAUGGAGGAUAUGUAGUAAUUUACUCACAAAUAAGUGC | 33.6 | 5.16 | – | – |

| Sequence | apparent Kd [1] [nM] | apparent Kd [2] [nM] | apparent Kd [3] [nM] | apparent Kd [4] [nM] |
| --- | --- | --- | --- | --- |
| UGUUGUAUUACAGGAUAUCUAUUAGUUUUAUAUAGAGAAGGGUAUUCACAUGAGGAUCACCCAUGUAUAUACGAGGAAGUUGUG | 43.4 | 45.5 | – | – |
| AAAAAACAUGAGGAUCACCCAUGUGAGGAUAUCGAAAAGUUAAAGAAAAAGACGAAAAUGAGAAGGCGCAAAAA | – | – | 47.3 | 46.7 |
| UACACGGUAGGAUAUACGUAGAUGCAGGUUCGUGUGGUGCUACAUGAGGAUCACCCAUGUAGAAGGACCAACGU | – | – | 15.7 | 15.2 |
| CGUGUGUGAGGAUAUGACAAUGGUAUCUUCGGAUACCAUUGUCAGAAGGUACAUGAGGAUCACCCAUGUAGAUC | – | – | 37.7 | 70.3 |
| AAAAGACAUGAGGAUCACCCAUGUCUUCGGACAUGAGGAUAUGUACAGACUUCGGUCUGUACAGAAGGCAUGUAAA | 42.9 | 17 | – | – |
| CCGCCAUAAGUCAGGAUAUUCUUUAAGUUGUUGGAGAAGAAGGGACAUGAGGAUCACCCAUGUAAUAGGCCUCA | – | – | 842 | 598 |
| UUAAAUCAUGUAGGAUAUGCAUGGCGAAGCUACGCAGAAGGACAUGAGGAUCACCCAUGUUCGAGCUACCGAGUUCGGUGGCAA | – | – | 21.9 | 122 |
| AAUUGAAACGUAGGAUAUCGCACUAAUUUUAAACGAGAAGGACGUACAUGAGGAUCACCCAUGUUAAAUGGUGUAGAUUAGAUG | – | – | 156 | 692 |
| UCCAGGCGAGGAUAUACUUAGAUUUUUUCGUUUAGUCUCGAACAUGAGGAUCACCCAUGUAGAAGGUGCUUCAC | – | – | 45.6 | 42 |
| CUUUUGUGAGGAUAUCAGGUGUGCUAGCGUACUGGUACAUCUGAGAAGGCACAUGAGGAUCACCCAUGUUUCUU | – | – | 32.9 | 75.5 |
| UAACGCGCAUGCAAGGAUAUGUGCAGAGCUACAUGAGGAUCACCCAUGUGGUUAUGCUAUUGAAAACAGAAGGUGCCCUCGCUCA | 25.8 | 24.3 | – | – |
| UUAUUUUUACAGAAGGUUUAAUAAUAUGUAUGAGAAGGAUAUGUAACAUGAGGAUCACCCAUGUUUUAUCUAUAUGAGGAUCAU | – | – | 6.69 | 6.88 |
| GUCAGCUCGUGAGGAUAUACAUGUGCUGGAGACAGCACUAUUGUGUUCACAUGAGGAUCACCCAUGUAGAAGGCACGAGCUGAU | – | – | 18.3 | 85.5 |
| GGGACACAUGAGGAUCACCCAUGUGAGGAUAUGUUAGUUUCGGCCAAAGCCGAAAUUAACAGAAGGCACAUACC | – | – | 36.7 | 49 |
| CUUAUGUGAGGAUAUGGUGUUGGCCACAGGAAAAAGAUCCUCCAGAAGGCACAUGAGGAUCACCCAUGUAGUGA | – | – | 39.7 | 147 |
| GUGAAGAUAGCAGGAUAUCUAUUUCCUACAUGAGGAUCACCCAUGUAGGUGAUUAGCCGAGUAAAGGAGAAGGGCUAUCUUUAC | 6.62 | 5.81 | – | – |
| GUUUGACAUGAGGAUCACCCAUGUGAGGAUAUCGGCUGGUACGUGUUGGCUGGCAUCUCGAGAAGGCACAUAGG | – | – | 134 | 60.5 |
| AUCAGCUCGUCAGGAUAUAAGUCACUGCGUCAGCAGUGUGGUAAGAUCACAUGAGGAUCACCCAUGUAGAAGGGACGAGCUGAU | – | – | 11.8 | 46.7 |
| CCGGCUUACUAGGAUAUAGGAGUCGAUAGACACCUAGAAGGAGUAACAUGAGGAUCACCCAUGUGUCCUACCGG | – | – | 22.1 | 86 |
| UAAAAGACUAGCAUGGUAACCUUCACAUGAGGAUCACCCAUGUAGGAUAUGAGCAGAAAAUCUGCUCAGAAGGACAUGCUAGUC | – | – | 3.31 | 3.67 |
| GGAUAGGACAGAGGAUAUACGUGCUAGAGAUACUAGCAAAAUUUCCUCACAUGAGGAUCACCCAUGUAGAAGGCUGUCCUAUAG | – | – | 16.7 | 432 |
| AAAUAAAGUACCUAGAUAUCCUCACAUGAGGAUCACCCAUGUCAGGAUAUUUGUCCUAAAAGGACAGAGAAGGGACAAGGUAUA | – | – | 5.52 | 9.72 |
| UGUUGUAUUACAGGAUAUCUAGUUUUUUUAUUUAGAGAAGGGUAUUCACAUGAGGAUCACCCAUGUAUAUACGAGGAAGUUGUG | 46.6 | 56.1 | – | – |
| UCCUUUAAUACAGGAUAUGUUAUUAUACAGUUGUUUGCUUAUUACUUUAUAACAGAAGGGUAGAACAUGAGGAUCACCCAUGUA | 76 | 50 | – | – |
| CGCACUGAUAGAGGAUAUGUUUUACAUGAGGAUCACCCAUGUGUACAUGGAUUAAUAUAUAAGUAACAGAAGGCUAUUUGUGCG | – | – | 18.9 | 15.1 |
| UUGCCUCAGAACAUGAGGAUCACCCAUGUGCUGCGGGCAACGUAGGAUAUGACGGUAUGAUACCGUCAGAAGGAUGAUGGUACC | 5.62 | 5.25 | – | – |
| UUACCUCAUGAGAAGGACAUGAGGAUCACCCAUGUAGGAUAUCGUGGGACAGUGGAAUUGAAUCUUCGGAUUCAAUAACUCUAU | 327 | 26.1 | – | – |

— the EternaBench riboswitch data
